The text below walks through data of ChEMBL document CHEMBL1152771, “Identification of Shc Src homology 2 domain-binding peptoid-peptide hybrids” (J Med Chem, 2009).

Broadly, the pKd is the Kd on a negative log10 scale, so that one unit is a factor of ten. Lower therefore signals a large Kd. Broadly, the pIC50 is −log10 of the IC50, conventionally taken in molar units.

SMILES strings stand for the structures. pIC50, pKd: −log10 of the molar value. *1 amine or outer side, *2 acyl side, *3 side chain or, on linkers, in order; H or OH if unused. Where a SMILES comes first, the peptide text is derived from it. [ ]: non-standard residue; d: D form. The star is where a group is joined. X2 = O=C(c1cc(N=C=S)ccc1-c1c2ccc(=O)cc-2oc2cc(O)ccc12)*; Gly(N-but-3-enyl) = O=C(CN(CCC=[*:3])[*:1])[*:2]; X5 = C=CCN([C@@H](CC(C)C)C(=O)[*:2])[*:1]; pY = N[C@@H](Cc1ccc(OP(=O)(O)O)cc1)C(=O)O; 3Amb = NCc1cccc(C(=O)O)c1; NH(but-3-enyl) = C=CCCN*; Ahx = NCCCCCC(=O)O; Ava = NCCCCC(=O)O; NHAllyl = C=CCN*

One assay addresses T1, SHC-transforming protein 1 (Homo sapiens, UniProt P29353).
T1 sequence (P29353 whole entry): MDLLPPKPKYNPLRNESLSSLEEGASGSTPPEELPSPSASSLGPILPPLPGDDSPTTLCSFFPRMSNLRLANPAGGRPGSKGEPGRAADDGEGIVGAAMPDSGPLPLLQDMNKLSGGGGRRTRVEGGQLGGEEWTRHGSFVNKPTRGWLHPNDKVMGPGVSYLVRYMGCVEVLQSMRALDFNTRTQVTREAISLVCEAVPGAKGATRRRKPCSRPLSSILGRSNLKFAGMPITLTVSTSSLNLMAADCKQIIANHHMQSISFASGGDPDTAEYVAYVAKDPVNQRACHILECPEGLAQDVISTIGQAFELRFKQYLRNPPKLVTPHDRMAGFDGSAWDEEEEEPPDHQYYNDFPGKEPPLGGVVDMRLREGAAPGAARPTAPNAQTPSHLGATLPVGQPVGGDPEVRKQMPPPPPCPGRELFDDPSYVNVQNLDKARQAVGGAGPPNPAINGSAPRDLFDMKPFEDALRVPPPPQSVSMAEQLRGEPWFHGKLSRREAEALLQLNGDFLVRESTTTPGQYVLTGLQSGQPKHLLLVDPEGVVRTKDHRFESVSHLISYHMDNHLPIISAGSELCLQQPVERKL
Kind of assay: Binding affinity to Shc Src homology 2 domain by fluorescence anisotropy. The essentials:
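Direct binding: 5 nM N-terminal fluorescein-labelled peptide in 10 mM HEPES, 150 mM NaCl pH 7.5 with 10% (v/v) DMSO; Shc SH2 protein serially diluted from 100 μM. Excitation 485 nm, parallel and perpendicular emission at 535 nm. Kd from fitting anisotropy versus protein concentration to a single-site binding model.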
For orientation: In fluorescence polarisation assays a small probe gives low polarisation when free and higher when bound to something large.
The molecule `CC(C)C[C@H](NC(=O)CNC(=O)[C@H](CCC(N)=O)NC(=O)[C@H](Cc1ccc(OP(=O)(O)O)cc1)NC(=O)c1cc(N=C=S)ccc1-c1c2ccc(=O)cc-2oc2cc(O)ccc12)C(=O)N[C@@H](CO)C(N)=O` (HELM PEPTIDE1{[O=C(c1cc(N=C=S)ccc1-c1c2ccc(=O)cc-2oc2cc(O)ccc12)[*:2]].[O=C([C@H](Cc1ccc(OP(=O)(O)O)cc1)N[*:1])[*:2]].Q.G.L.S.[am]}$$$$V2.0) showed a pKd of 4.91.

Turning to `CC(C)C[C@H](NC(=O)CNC(=O)[C@H](CCC(N)=O)NC(=O)[C@H](Cc1ccc(OP(=O)(O)O)cc1)NC(=O)[C@H](CC(C)C)NC(=O)CCNC(=O)c1cc(N=C=S)ccc1-c1c2ccc(=O)cc-2oc2cc(O)ccc12)C(=O)N[C@@H](CO)C(N)=O` (HELM PEPTIDE1{[O=C(c1cc(N=C=S)ccc1-c1c2ccc(=O)cc-2oc2cc(O)ccc12)[*:2]].[bAla].L.[O=C([C@H](Cc1ccc(OP(=O)(O)O)cc1)N[*:1])[*:2]].Q.G.L.S.[am]}$$$$V2.0), the pKd was 5.12.

With `CC(C)C[C@H](NC(=O)CNC(=O)[C@H](CCC(N)=O)NC(=O)[C@H](Cc1ccc(OP(=O)(O)O)cc1)NC(=O)CCNC(=O)c1cc(N=C=S)ccc1-c1c2ccc(=O)cc-2oc2cc(O)ccc12)C(=O)N[C@@H](CO)C(N)=O` (HELM PEPTIDE1{[O=C(c1cc(N=C=S)ccc1-c1c2ccc(=O)cc-2oc2cc(O)ccc12)[*:2]].[bAla].[O=C([C@H](Cc1ccc(OP(=O)(O)O)cc1)N[*:1])[*:2]].Q.G.L.S.[am]}$$$$V2.0), the pKd is 5.96. This pKd lies 0.84 log units higher than the previous one.

`CC(C)C[C@H](NC(=O)CNC(=O)[C@H](CCC(N)=O)NC(=O)[C@H](Cc1ccc(OP(=O)(O)O)cc1)NC(=O)c1cccc(CNC(=O)c2cc(N=C=S)ccc2-c2c3ccc(=O)cc-3oc3cc(O)ccc23)c1)C(=O)N[C@@H](CO)C(N)=O` ({X2-3Amb}-[pY]QGLS-NH2) showed a pKd of 5.30.

`CC(C)C[C@H](NC(=O)CNC(=O)[C@H](CCC(N)=O)NC(=O)[C@H](Cc1ccc(OP(=O)(O)O)cc1)NC(=O)CCCCCNC(=O)c1cc(N=C=S)ccc1-c1c2ccc(=O)cc-2oc2cc(O)ccc12)C(=O)N[C@@H](CO)C(N)=O` ({X2-Ahx}-[pY]QGLS-NH2) had a pKd of 5.33.

`CC(C)C[C@H](NC(=O)CNC(=O)[C@H](CCC(N)=O)NC(=O)[C@H](Cc1ccc(OP(=O)(O)O)cc1)NC(=O)[C@H](CC(C)C)NC(=O)CCCCNC(=O)c1cc(N=C=S)ccc1-c1c2ccc(=O)cc-2oc2cc(O)ccc12)C(=O)N[C@@H](CO)C(N)=O` ({X2-Ava}-L[pY]QGLS-NH2) showed a pKd of 5.05.

In another assay the target is T1, SHC-transforming protein 1. Briefly: Displacement of FITC-tagged NH-(CH2)4-CO-phospho-tyrosine-glutamine-glycine-leucine-serine-amide from Shc Src homology 2 domain by fluorescence anisotropy competition assay. In outline: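 Competition FA: preformed complex of 2 μM Shc SH2 domain protein and 10 nM FITC reference peptide in 10 mM HEPES, 150 mM NaCl pH 7.5 with 10% (v/v) DMSO; unlabeled competitors serially diluted from 500 μM. Excitation 485 nm, parallel/perpendicular emission 535 nm. Fractional binding from anisotropy; IC50 where spline (order three, three knots) reached one half.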
In the case of `C=CCNC(=O)[C@H](CC(C)C)N(CC=C)C(=O)CNC(=O)[C@H](CCC(N)=O)NC(=O)[C@H](Cc1ccc(OP(=O)(O)O)cc1)NC(C)=O`, the negative logarithm of the IC50 (pIC50) was 4.09.

The molecule `CC(=O)N[C@@H](Cc1ccc(OP(=O)(O)O)cc1)C(=O)N[C@@H](CCC(N)=O)C(=O)N(CCCC(C)C)CC(=O)N[C@@H](CC(C)C)C(N)=O` gave a pIC50 of 4.54.

Molecule `CC#CCN(CC(=O)N[C@@H](CC(C)C)C(N)=O)C(=O)[C@H](CCC(N)=O)NC(=O)[C@H](Cc1ccc(OP(=O)(O)O)cc1)NC(C)=O` showed a pIC50 of 4.08.

For `CC(=O)N[C@@H](Cc1ccc(OP(=O)(O)O)cc1)C(=O)N[C@@H](CCC(N)=O)C(=O)N(CCCCC#N)CC(=O)N[C@@H](CC(C)C)C(N)=O`, the pIC50 was 4.36. Against the preceding molecule, the pIC50 is 0.28 log units higher.

In turn, `CCC#CCN(CC(=O)N[C@@H](CC(C)C)C(N)=O)C(=O)[C@H](CCC(N)=O)NC(=O)[C@H](Cc1ccc(OP(=O)(O)O)cc1)NC(C)=O` showed a pIC50 of 4.77.

Regarding `CCSCCN(CC(=O)N[C@@H](CC(C)C)C(N)=O)C(=O)[C@H](CCC(N)=O)NC(=O)[C@H](Cc1ccc(OP(=O)(O)O)cc1)NC(C)=O`, the pIC50 is 4.47.

`CC(=O)N[C@@H](Cc1ccc(OP(=O)(O)O)cc1)C(=O)N[C@@H](CCC(N)=O)C(=O)N(CCCC(F)(F)F)CC(=O)N[C@@H](CC(C)C)C(N)=O` showed a negative-log IC50 (pIC50) of 4.64. This pIC50 and that of the molecule before are within 0.2 log units of each other.

`C=CCCCN(CC(=O)N[C@@H](CC(C)C)C(N)=O)C(=O)[C@H](CCC(N)=O)NC(=O)[C@H](Cc1ccc(OP(=O)(O)O)cc1)NC(C)=O`: the pIC50 was 4.80.

Consider `C=CCCCCN(CC(=O)N[C@@H](CC(C)C)C(N)=O)C(=O)[C@H](CCC(N)=O)NC(=O)[C@H](Cc1ccc(OP(=O)(O)O)cc1)NC(C)=O`, for which the pIC50 was 4.85.

On to `CC(=O)N[C@@H](Cc1ccc(OP(=O)(O)O)cc1)C(=O)N[C@@H](CCC(N)=O)C(=O)N(CCCCF)CC(=O)N[C@@H](CC(C)C)C(N)=O`, for which the pIC50 was 4.40. Against the preceding molecule, the pIC50 is 0.45 log units lower.

The molecule `C=CCNC(=O)[C@H](CC(C)C)NC(=O)CNC(=O)[C@H](CCC(N)=O)NC(=O)[C@H](Cc1ccc(OP(=O)(O)O)cc1)N(CC=C)C(C)=O` showed a negative-log IC50 (pIC50) of 3.35.

In turn, `C=CCNC(=O)[C@H](CO)NC(=O)[C@H](CC(C)C)N(CC=C)C(=O)CNC(=O)[C@H](CCC(N)=O)NC(=O)[C@H](Cc1ccc(OP(=O)(O)O)cc1)NC(C)=O` (Ac-[pY]QG[X5]S-NHAllyl) showed a pIC50 of 3.45.

Molecule `C=CCCNC(=O)[C@H](CO)NC(=O)[C@H](CC(C)C)NC(=O)CN(CCC=C)C(=O)[C@H](CCC(N)=O)NC(=O)[C@H](Cc1ccc(OP(=O)(O)O)cc1)NC(C)=O` (Ac-[pY]Q[Gly(N-but-3-enyl)]LS-{NH(but-3-enyl)}) showed a negative logarithm of the IC50 (pIC50) of 5.10.

`C=CCNC(=O)[C@H](CO)NC(=O)[C@H](CC(C)C)NC(=O)CNC(=O)[C@H](CCC(N)=O)NC(=O)[C@H](Cc1ccc(OP(=O)(O)O)cc1)N(CC=C)C(C)=O` (HELM PEPTIDE1{[ac].[C=CCN([C@@H](Cc1ccc(OP(=O)(O)O)cc1)C(=O)[*:2])[*:1]].Q.G.L.S.[C=CCN[*:1]]}$$$$V2.0) had a pIC50 of 4.39. This pIC50 is 0.71 log units lower than that of the molecule before.

Take `CC(=O)NCCCCC(=O)N[C@@H](Cc1ccc(OP(=O)(O)O)cc1)C(=O)N[C@@H](CCC(N)=O)C(=O)NCC(=O)N[C@@H](CC(C)C)C(=O)N[C@@H](CO)C(N)=O` (HELM PEPTIDE1{[ac].[O=C(CCCCN[*:1])[*:2]].[O=C([C@H](Cc1ccc(OP(=O)(O)O)cc1)N[*:1])[*:2]].Q.G.L.S.[am]}$$$$V2.0): the pKd was 3.80.

Turning to `CC(=O)N[C@@H](Cc1ccc(OP(=O)(O)O)cc1)C(=O)N[C@@H](CCC(N)=O)C(=O)NCC(=O)N[C@@H](CC(C)C)C(N)=O` (HELM PEPTIDE1{[ac].[O=C([C@H](Cc1ccc(OP(=O)(O)O)cc1)N[*:1])[*:2]].Q.G.L.[am]}$$$$V2.0), the pIC50 was 3.61.

Turning to `C=CCN(CC(=O)N[C@@H](CC(C)C)C(N)=O)C(=O)[C@H](CCC(N)=O)NC(=O)[C@H](Cc1ccc(OP(=O)(O)O)cc1)NC(C)=O` (HELM PEPTIDE1{[ac].[O=C([C@H](Cc1ccc(OP(=O)(O)O)cc1)N[*:1])[*:2]].Q.[C=CCN(CC(=O)[*:2])[*:1]].L.[am]}$$$$V2.0), the pIC50 is 4.58.

Regarding `CC(=O)N[C@@H](Cc1ccc(OP(=O)(O)O)cc1)C(=O)N[C@@H](CCC(N)=O)C(=O)N(CCC(C)C)CC(=O)N[C@@H](CC(C)C)C(N)=O` (HELM PEPTIDE1{[ac].[O=C([C@H](Cc1ccc(OP(=O)(O)O)cc1)N[*:1])[*:2]].Q.[CC(C)CCN(CC(=O)[*:2])[*:1]].L.[am]}$$$$V2.0), the pIC50 was 4.77.

`CCCN(CC(=O)N[C@@H](CC(C)C)C(N)=O)C(=O)[C@H](CCC(N)=O)NC(=O)[C@H](Cc1ccc(OP(=O)(O)O)cc1)NC(C)=O` (HELM PEPTIDE1{[ac].[O=C([C@H](Cc1ccc(OP(=O)(O)O)cc1)N[*:1])[*:2]].Q.[CCCN(CC(=O)[*:2])[*:1]].L.[am]}$$$$V2.0) had a negative logarithm of the IC50 (pIC50) of 4.59.

Regarding `CCN(CC(=O)N[C@@H](CC(C)C)C(N)=O)C(=O)[C@H](CCC(N)=O)NC(=O)[C@H](Cc1ccc(OP(=O)(O)O)cc1)NC(C)=O` (HELM PEPTIDE1{[ac].[O=C([C@H](Cc1ccc(OP(=O)(O)O)cc1)N[*:1])[*:2]].Q.[CCN(CC(=O)[*:2])[*:1]].L.[am]}$$$$V2.0), the pIC50 is 4.72.

In turn, `CCOCCN(CC(=O)N[C@@H](CC(C)C)C(N)=O)C(=O)[C@H](CCC(N)=O)NC(=O)[C@H](Cc1ccc(OP(=O)(O)O)cc1)NC(C)=O` (HELM PEPTIDE1{[ac].[O=C([C@H](Cc1ccc(OP(=O)(O)O)cc1)N[*:1])[*:2]].Q.[CCOCCN(CC(=O)[*:2])[*:1]].L.[am]}$$$$V2.0) showed a pIC50 of 4.48. Compared with the last molecule, the pIC50 is 0.24 log units lower.

Consider `COCCN(CC(=O)N[C@@H](CC(C)C)C(N)=O)C(=O)[C@H](CCC(N)=O)NC(=O)[C@H](Cc1ccc(OP(=O)(O)O)cc1)NC(C)=O` (HELM PEPTIDE1{[ac].[O=C([C@H](Cc1ccc(OP(=O)(O)O)cc1)N[*:1])[*:2]].Q.[COCCN(CC(=O)[*:2])[*:1]].L.[am]}$$$$V2.0), for which the pIC50 was 4.25.

`CC(=O)N[C@@H](Cc1ccc(OP(=O)(O)O)cc1)C(=O)N[C@@H](CCC(N)=O)C(=O)N(CC(=O)N[C@@H](CC(C)C)C(N)=O)Cc1ccccc1` (HELM PEPTIDE1{[ac].[O=C([C@H](Cc1ccc(OP(=O)(O)O)cc1)N[*:1])[*:2]].Q.[O=C(CN(Cc1ccccc1)[*:1])[*:2]].L.[am]}$$$$V2.0) showed a pIC50 of 4.72.
